Compound activity: PubChem BioAssay, several laboratories
SENP1 inh – SENP1 (human) catalytic domain inhibition; Q9P0U3; recombinant SENP1 catalytic domain, CyPet-SUMO1-YPet FRET cleavage; inhibition, % at 10 µM; actives 0.21% (n = 360,000);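 active = inhibition at least 30% at 10 µM, raw YFP signal under a set limit, fluorescence ratio 0.5 to 1.5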;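 also: 0% = enzyme with DMSO and 100% = no enzyme wells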
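material = recombinant human SENP1 catalytic domain, His6-tagged | quantity = 20 pM enzyme | reagent = 25 nM SUMO1 FRET substrate | compound dosing = 10 µM single point, 0.5% DMSO | timing = 50 min enzyme reaction, room temperature, light-protected | detection = FRET, CFP and YFP emission | control set = no-enzyme low, enzyme-DMSO high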
SENP7 block – blocks the human protease SENP7 | recombinant SENP7, Z-RLRGG-aminoluciferin luminescence, 40 min | Q9BQF6 | actives 1.5% (n = 330,000) | inhibition, % at 5 µM | AID 434973;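 active = inhibition above about 50% at the single test dose, limit read from the data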;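 also: plate controls were DMSO with enzyme for no effect and no enzyme buffer wells for full effect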
SENP8 block-1 – blocks human SENP8 cleavage of Nedd8 substrate; recombinant SENP8, Nedd8 substrate fluorescence; inhibition, % at 20 µM; actives 0.64% (n = 360,000); in the data active = inhibition mostly above about 40%, no sharp cut-off; inactive = mostly below about 27%
SENP8 block-2 – SENP8 protease inhibition. Q96LD8. purified SENP8, Z-RLRGG-aminoluciferin cleavage, luminescence. inhibition, % at 10 µM. actives 1.2% (n = 330,000); in the data active = inhibition above about 50%
Platelet DG rel – modulates dense granule release in human platelets. actives 0.22% (n = 300,000). AID 1663. human platelet-rich plasma, SFLLRN dense granule ATP release, luminescence. inhibition, %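 (compounds screened at 7.5 µM in platelet-rich plasma)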;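 active = mean replicate score, as percent of positive control, at or above 50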
SENP6 inh – inhibitors of human SENP6 protease | AID 2599 | Recombinant SENP6 catalytic domain, aminoluciferin luminescence | actives 1.8% (n = 330,000) | inhibition, % at 10 µM;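 active = inhibition above about 50% at the single tested dose, limit read from the data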;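 also: plate controls were DMSO wells with enzyme for no effect and DMSO wells lacking enzyme for full effect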
Target sequence (Q9GZR1 628-1112 limits assumed): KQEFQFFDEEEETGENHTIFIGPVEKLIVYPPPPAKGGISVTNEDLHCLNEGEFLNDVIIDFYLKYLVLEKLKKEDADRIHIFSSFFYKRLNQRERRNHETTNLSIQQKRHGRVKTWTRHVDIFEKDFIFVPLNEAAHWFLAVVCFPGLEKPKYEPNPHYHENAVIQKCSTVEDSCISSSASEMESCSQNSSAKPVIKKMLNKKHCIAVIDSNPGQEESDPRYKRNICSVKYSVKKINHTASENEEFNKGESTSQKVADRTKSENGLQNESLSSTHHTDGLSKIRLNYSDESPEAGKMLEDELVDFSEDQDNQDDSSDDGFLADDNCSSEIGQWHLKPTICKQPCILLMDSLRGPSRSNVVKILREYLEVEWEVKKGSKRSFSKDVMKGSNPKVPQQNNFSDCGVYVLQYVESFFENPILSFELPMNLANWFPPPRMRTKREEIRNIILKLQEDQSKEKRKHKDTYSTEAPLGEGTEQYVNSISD
SENP8 conf – human SENP8 inhibition, confirmed; shares compounds with SENP7 block; Recombinant SENP8, Z-RLRGG-aminoluciferin luminescence, 60 min; inhibition, % at 12.5 µM; actives 40% (n = 6,200); AID 488912;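 active = mean inhibition across replicates above about 50%, limit read from the data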
SENP6 conf – human SENP6 inhibition, confirmed; shares compounds with SENP7 block; recombinant SENP6, Z-RLRGG-aminoluciferin luminescence; inhibition, % at 12.5 µM; actives 58% (n = 6,200); AID 488915
SENP7 confirm – confirmation of human SENP7 protease inhibitors | shares compounds with SENP7 block | recombinant SENP7, Z-RLRGG-aminoluciferin luminescence, 40 min | inhibition, % at 12.5 µM | actives 69% (n = 6,200)
Casp3 select – inhibits human caspase-3 in SENP selectivity test; shares compounds with SENP7 block; purified caspase-3, Z-DEVD-aminoluciferin luminescence, 60 min; inhibition, % at 12.5 µM; actives 60% (n = 6,200); AID 488918;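 active = mean inhibition above about 50%, limit read from the data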;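 also: plate controls were enzyme with DMSO for no effect and wells without caspase-3 for full effect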
SENP luc ctr – counter-screen for SENP inhibitors: luminescence interference; shares compounds with SENP7 block; Pre-incubated SENP8/Z-RLRGG-aminoluciferin, luciferase luminescence interference; inhibition, % at 12.5 µM; actives 39% (n = 6,200); AID 488919;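 active = mean inhibition above about 50% when retested at one dose, limit read from the data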;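 also: plate controls were DMSO wells with completed reaction for no effect and substrate without enzyme for full effect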
* hit, by the source's call; i = inactive; ? = inconclusive; · = no result given. Compounds with a hit are over-represented: about 2.6% of the library has one in this group of screens.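 The calls were made as follows, unless noted: active = mean inhibition above about 50% in the one-dose retest (limit read from the data); inactive = the rest.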

SMILES	SENP1 inh	SENP7 block	SENP8 block-1	SENP8 block-2	Platelet DG rel	SENP6 inh	SENP8 conf	SENP6 conf	SENP7 confirm	Casp3 select	SENP luc ctr
Nc1c(C(=O)Nc2cccc(C(=O)O)c2)sc2nc3c(cc12)CCCC3	-25	25	-294	47	1	71*	74*	68*	88*	18	43
COc1ccc(NC(=O)Nc2cccnc2)cc1	0	-3	16	-2	8	4	·	·	·	·	·
C#CCNC(=O)c1cc2c(Br)ccc(Br)c2nc1N	-51	·	-78	·	·	·	·	·	·	·	·
CN(C)c1ccc(-c2nc3ccccc3c(=O)[nH]2)cc1	-14	95*	i	88*	?	98*	41	95*	100*	89*	5
c1cc2[nH]snc2c2nc(C3CC3)nc12	4	28	-100	29	17	55*	-4	-1	3	35	17
COc1ccc(-c2cc3ccccc3[nH]2)cc1	-14	61*	-404	10	-13	53*	9	21	66*	39	21
CCOC(=O)C1CCN(C(=O)CCC(=O)NNc2nc3ccccc3c3nc(C)nn23)CC1	0	4	6	-9	4	-1	·	·	·	·	·
Cc1ccc(C(=O)O/N=C(\N)Cc2cccs2)c(Cl)c1	1	85*	0	70*	21	87*	84*	83*	95*	86*	84*
c1ccc(Cc2ccc(OCCn3cncn3)cc2)cc1	-1	-6	21	-6	4	-5	·	·	·	·	·
Cc1c(C#N)c(O)[nH]c(=O)c1N=Nc1ccc(S(N)(=O)=O)cc1	-2	-20	26	26	-5	51*	43	38	71*	75*	52*
CN(Cc1cccnc1)Cc1cn[nH]c1-c1ccc(-c2ccccc2)cc1	2	-5	0	-6	2	12	·	·	·	·	·
Cc1c(C(=O)Nc2ccccc2)csc1-c1ccccc1	3	95*	22	60*	30	57*	-27	42	84*	46	-4
CCOc1ccc(Nc2ccc([N+](=O)[O-])c3nonc23)cc1	7	37	39	65*	1	71*	64*	60*	84*	61*	65*
Cc1ccc(C(=O)Nc2ccccc2C(=O)O)cc1S(=O)(=O)NC1CCCCC1	5	-8	5	1	-11	15	·	·	·	·	·
Cc1noc(C)c1C(=O)Nc1ccc(F)c(F)c1	0	-2	20	-7	-21	4	·	·	·	·	·
CN(C)c1ccc(C(=O)/C=C/c2cccnc2)cc1	-7	-8	-22	-10	-3	-11	·	·	·	·	·
CC(C)C[C@H]1CN(CCCC[C@H]2CNC(=O)C(=O)N2CCc2ccccc2)C(=O)C(=O)N1CCc1ccccc1	-1	·	6	·	·	·	·	·	·	·	·
Cc1ccc(CNc2ccc3c(c2)OCO3)cc1	-24	·	-108	·	-6	·	·	·	·	·	·
Cn1ccnc1SCC(=O)c1c[nH]c2ccccc12	-3	50	-9	33	2	58*	48	42	78*	78*	54*
CC(=O)c1ccc(NC(=O)c2ccc(N3CCCC3=O)cc2)cc1	-2	-8	2	0	·	-21	·	·	·	·	·
COc1c(C)cc(C(O)c2ncc(-c3cccc(F)c3)[nH]2)cc1C (stereo not given)	1	·	7	·	·	·	·	·	·	·	·
COc1ccc2oc(C(=O)Nc3nccs3)c(C)c2c1	-13	83*	-145	-5	-18	30	15	34	39	41	20
O=C(OCc1nc2ccccc2s1)c1cccs1	1	28	-10	36	-7	74*	63*	70*	84*	45	64*
O=C(Nc1ccc(F)cc1)/C(Cl)=C/c1ccccc1	1	88*	11	79*	8	3	-11	79*	96*	72*	14
COc1ccc(CN2C(=O)C(CC(=O)NC3CC3)CC(C(=O)N3CCOCC3)=C2C)cc1 (stereo not given)	2	·	16	·	·	·	·	·	·	·	·
SMILES	SENP1 inh	SENP7 block	SENP8 block-1	SENP8 block-2	Platelet DG rel	SENP6 inh	SENP8 conf	SENP6 conf	SENP7 confirm	Casp3 select	SENP luc ctr
Nc1c(C(=O)NCc2ccco2)c2nc3ccccc3nc2n1CCc1ccccc1F	-27	34	-300	40	2	51*	2	6	-9	2	-2
O=C(Nc1ccc(N2CCCC2)cc1)c1cccc(F)c1	-3	93*	20	89*	8	94*	87*	86*	96*	80*	75*
CCOC(=O)c1cc2ccc(OC(=O)c3ccco3)cc2oc1=O	-20	63*	-308	36	22	56*	55*	61*	87*	89*	56*
CSCCC(NC(=O)c1ccccc1)C(=O)OCC(=O)Nc1ccc(C)c(Cl)c1 (stereo not given)	-1	6	3	2	-2	-6	·	·	·	·	·
N/C(=N\OC(=O)c1ccoc1)c1ccc(Br)cc1	1	91*	4	84*	5	93*	76*	71*	94*	75*	70*
COc1cccc(C(=O)Nc2ccc3nc4n(c(=O)c3c2)CCCC4)c1	2	45	14	22	11	53*	25	23	71*	73*	46
CC(=O)Nc1ccc(NC(=O)COC(=O)c2ccc(S(=O)(=O)N(C)c3ccccc3)cc2)cc1	1	·	-10	·	·	·	·	·	·	·	·
Cc1cc(C)n(CCNC(=O)[C@H]2O[C@@H](n3cnc4c(N)ncnc43)[C@H](O)[C@@H]2O)n1	2	·	13	·	·	·	·	·	·	·	·
CC(C)N(CC(N)=O)c1ccc(S(=O)(=O)N2CCCC2)cn1	3	-4	-7	-4	·	-4	·	·	·	·	·
O=C(Nc1nc2ccccc2[nH]1)Nc1ccccc1F	-2	40	15	39	12	60*	14	54*	38	31	5
O=C(O)c1ccc(N/N=C/c2ccnc3ccccc23)cc1	-39	92*	11	82*	15	91*	77*	90*	92*	69*	10
O=C(NCc1cc2ccccc2[nH]1)c1ccccc1F	-15	-18	-14	-10	1	-19	·	·	·	·	·
Cc1ccc(NC(=O)c2oc3ccccc3c2C)nc1	3	47	-2	15	-16	55*	37	30	70*	42	11
